The results in this text go back to ChEMBL document CHEMBL1132246, “Cross-linking and sequence-specific alkylation of DNA by aziridinylquinones. 3. Effects of alkyl substituents” (1999).

For one assay, the system named is NCI-H460. The assay is described as follows: In vitro cytotoxicity against H460 cell line. The assay is classed as functional, Homo sapiens. The method, boiled down:
(§1)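 Continuous-exposure MTT assay at 600 cells/well. HT29 (colon) and H460 (large-cell lung) express high DTD; H596 (lung) and BE (colon) lack detectable DTD activity. Absorbance was read at 540 and 640 nm after 5 days, and growth inhibition was plotted against concentration. Triplicates at each concentration, on at least two occasions.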

Assay [1] is described as follows: Rate of reduction by human BE cell extract. The assay is classed as functional. The gist of the method:
(§2)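 Extract from 2 × 10⁷ BE cells in 2 mL PBS, sonicated and centrifuged to remove debris. Quinone at 100 µM in PBS with acetylated cytochrome c (100 µM) and NADPH (200 µM). Reduction was followed through cytochrome c reduction.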

The test system of assay [2] is Nucleic Acid. The assay is described as follows: Ability to produce interstrand cross-links in the plasmid DNA at 100 uM concentration. The assay is classed as functional. The gist of the method: (§3)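 Stocks were 10 mM in DMSO. DNA was ethanol-precipitated, denatured in 30% DMSO at 90 °C for 2 min and run on 0.8% agarose gels at 40 V for 16 h. Cross-linked versus single-stranded DNA was read by autoradiography.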

The target of assay [3] is NAD(P)H dehydrogenase [quinone] 1 (Homo sapiens) (UniProt P15559). The assay is described as follows: Rate of reduction by human recombinant DTD. The assay is classed as functional. The method, boiled down: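 Human recombinant DTD (specific activity 653 µmol/min/mg protein) with quinone at 50 µM in 50 mM Tris-HCl, pH 7.4. Reduction was followed through the coupled reduction of 70 µM cytochrome c.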
NAD(P)H dehydrogenase [quinone] 1 (Homo sapiens), sequence (P15559 whole entry): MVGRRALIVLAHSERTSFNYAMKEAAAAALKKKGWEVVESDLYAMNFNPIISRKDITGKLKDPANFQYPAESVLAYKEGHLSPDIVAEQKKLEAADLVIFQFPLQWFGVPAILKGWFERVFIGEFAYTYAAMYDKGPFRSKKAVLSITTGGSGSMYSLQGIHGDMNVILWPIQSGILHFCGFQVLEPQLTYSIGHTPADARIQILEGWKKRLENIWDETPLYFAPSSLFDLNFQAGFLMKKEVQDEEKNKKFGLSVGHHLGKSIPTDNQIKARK

The test system of assay [4] is Nucleic Acid. The assay is described as follows: Ability to produce interstrand cross-links in the plasmid DNA at 10 uM concentration. The assay is classed as functional. The method, boiled down:
as §3

In a further assay the test system is NCI-H596. As to the kind of experiment: In vitro cytotoxicity against H596 cell line. The assay is classed as functional, Homo sapiens. The method, boiled down:
as §1

Assay [5] concerns BE. As to the kind of experiment: In vitro cytotoxicity against BE cell line. The assay is classed as functional, Homo sapiens. The gist of the method: as §1
A further assay has as its system HT-29. The assay is described as follows: In vitro cytotoxicity against HT-29 cell line. The assay is classed as functional, Homo sapiens. The gist of the method: as §1
Assay [6] concerns BE. The assay is described as follows: Rate of reduction by human BE cell extract; Not Detected. The assay is classed as functional, cell-based. The method, boiled down:
as §2

In the case of `O=C1C=C(N2CC2)C(=O)C=C1N1CC1`, the Cytotoxicity in the assay with NCI-H460 is recorded as 4.6 nM; in the assay on NCI-H596, 12.9 nM; in the assay with BE [5], 10.2 nM; in the assay on HT-29, 5.1 nM. The Rate of reduction was determined as 25.3 nM/min/mg in [1] and 35.6 µM/min/mg in assay [3]. Moreover, the Activity in the assay with Nucleic Acid [2] and in the assay with Nucleic Acid [4] was 100% in each case.
Take `CC(C)C1=C(N2CC2)C(=O)C(C(C)C)=C(N2CC2)C1=O`: the values for the Rate of reduction entry (in the assay with BE [6]; in assay [3]) were “Not detected” and 0.22 µM/min/mg, respectively. In addition, the Cytotoxicity in the assay on NCI-H460 stood at 170 nM; with NCI-H596 it was 2620 nM; in the assay with BE [5], 3130 nM; in the assay on HT-29, 2740 nM. For the same compound, the Activity with Nucleic Acid [2] and in the assay with Nucleic Acid [4] was 0% throughout.
For the compound `CCC1=C(N2CC2)C(=O)C(C)=C(N2CC2)C1=O`, the Cytotoxicity in the assay with NCI-H460 came out at 1.6 nM; with NCI-H596, 98.5 nM; in the assay on BE [5], 84 nM; in the assay with HT-29, 3.9 nM. Further, the Rate of reduction in [1] was 4 nM/min/mg; in [3] it was 12.5 µM/min/mg. Moreover, the results for the Activity with Nucleic Acid [2] and in the assay on Nucleic Acid [4] were 100% and 69%, respectively.
Take `CC1=C(N2CC2)C(=O)C(C)=C(N2CC2)C1=O`: the Cytotoxicity amounted to 0.77 nM with NCI-H460, 48.8 nM in the assay on NCI-H596, 25.9 nM in the assay with BE [5] and 3.4 nM in the assay on HT-29. Also, the Rate of reduction in assay [1] was 9.2 nM/min/mg; in [3], 21 µM/min/mg. Also, the Activity with Nucleic Acid [2] came to 100%; in the assay with Nucleic Acid [4], 79.8%.
Take `CC1=C(N2CC2)C(=O)C(C(C)C)=C(N2CC2)C1=O`: the Cytotoxicity with NCI-H460 is on record as 3.6 nM; with NCI-H596, 1230 nM; with BE [5], 1300 nM; in the assay with HT-29 it was 33 nM. The Rate of reduction in assay [1] is 1.1 nM/min/mg; in assay [3], 2.7 µM/min/mg. In addition, the Activity in the assay on Nucleic Acid [2] came out at 87.8%; in the assay with Nucleic Acid [4], 28.1%.
As to `CCCC1=C(N2CC2)C(=O)C(CCC)=C(N2CC2)C1=O`, the Cytotoxicity is given as 20.1 nM in the assay on NCI-H460, 1290 nM with NCI-H596, 590 nM with BE [5] and 58.2 nM in the assay with HT-29. The Rate of reduction was found to be 1.7 nM/min/mg in assay [1] and 1 µM/min/mg in [3]. The Activity with Nucleic Acid [2] was determined as 95.6%; with Nucleic Acid [4], 16.4%.
Take `CCC1=C(N2CC2)C(=O)C(CC)=C(N2CC2)C1=O`: the Cytotoxicity in the assay with NCI-H460 is given as 4.1 nM; with NCI-H596, 1160 nM; with BE [5], 290 nM; in the assay on HT-29, 21.8 nM. The Rate of reduction in assay [1] worked out at 2.3 nM/min/mg; in [3] it was 3 µM/min/mg. The figures for the Activity with Nucleic Acid [2] and with Nucleic Acid [4] were 100% and 60.9%, respectively.
As for `CCCC1=C(N2CC2)C(=O)C(C)=C(N2CC2)C1=O`, the Cytotoxicity in the assay with NCI-H460 stood at 3.3 nM; in the assay with NCI-H596 it was 228 nM; with BE [5], 67 nM; in the assay on HT-29, 5.5 nM. Further, the Rate of reduction turned out to be 3.4 nM/min/mg in [1] and 7.9 µM/min/mg in assay [3]. Also, the Activity was found to be 100% with Nucleic Acid [2] and 58.4% in the assay with Nucleic Acid [4].
